What was measured:
Acetylcholinesterase [1] = biological target: T1, Acetylcholinesterase (Electrophorus electricus, UniProt O42275); test: (§1) Inhibition of electric eel AChE using acetylthiocholine iodide as substrate preincubated for 10 mins followed by substrate addition by Ellman's method
Mus musculus [2] = test: Antinociceptive activity in carrageenan-induced Swiss mouse model of mechanical hyperalgesia assessed as mechanical hyperalgesic index pretreated orally for 1 hr followed by carrageenan challenge by Von Frey filament assay; assay type: functional
Method in brief: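 Swiss mice were placed in wire-screen acrylic boxes 60 min before testing. Vehicle, compound or indomethacin was given orally 1 h before intraplantar carrageenan. Mechanical threshold was found by the von Frey up-and-down method, with at least 6 trials at 10 s intervals, raising filament mass until paw withdrawal. Results are given as threshold in grams; n=8.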

Mus musculus [3] = test: Antinociceptive activity in formalin-induced Swiss mouse model of hyperalgesia assessed as time spent licking the injected paw in early phase at 100 mM/kg, po pretreated for 1 hr followed by formalin injection and measured up to 5 mins (reference value: 74 +/- 7.7 secs); assay type: functional
Mus musculus [4] = test: Antinociceptive activity in formalin-induced Swiss mouse model of hyperalgesia assessed as time spent licking the injected paw in last phase at […], po pretreated for 1 hr followed by formalin injection and measured at 20 to 30 mins (reference value: 135.8 +/- 10.7 secs); assay type: functional
Mus musculus [5] = test: Anti-inflammatory activity in Swiss mouse assessed as reduction in carrageenan-induced paw edema by measuring paw volume […] po pretreated for 1 hr followed by carrageenan injection and measured after 1 to 5 hrs by plethysmometric method (reference value: 67.73 +/- 4.2 uL); assay type: functional
Method in brief: (§2)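 Male Swiss mice (22–28 g) were fasted overnight and dosed orally with vehicle (2% DMSO in sterile saline), compound or indomethacin 1 h before intraplantar carrageenan. Groups (n=10) were matched on basal paw volume. Right hind paw volume was read by plethysmometer at 1, 3 and 5 h and expressed as change from basal.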

Mus musculus [6] = test: Anti-inflammatory activity in po dosed Swiss mouse assessed as reduction in carrageenan-induced paw edema pretreated for 1 hr followed by carrageenan injection and measured after 1 to 5 hrs by plethysmometric method; assay type: functional; conditions: read-out: ID50 (the source's name); method in brief: as §2
[7] = biological target: Acetylcholinesterase (Electrophorus electricus) (UniProt O42275); test: Inhibition of electric eel AChE at 100 uM using acetylthiocholine iodide as substrate preincubated for 10 mins followed by substrate addition by Ellman's method relative to control
[8] = biological target: Acetylcholinesterase (Electrophorus electricus) (UniProt O42275); test: as §1
[9] = biological target: Cholinesterase (Equus caballus) (UniProt P81908); test: (§3) Inhibition of […] preincubated for 10 mins followed by substrate addition by Ellman's method
Cholinesterase = Cholinesterase (Equus caballus, UniProt P81908); test: as §3
[10] = Selectivity ratio of IC50 for equine serum BuChE to IC50 for electric eel AChE
Method in brief: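 Ellman kinetic assay with Electrophorus electricus AChE (acetylthiocholine) and equine serum BuChE (butyrylthiocholine iodide), […]. Enzyme was preincubated 10 min with DTNB and compound in 0.1 M sodium phosphate, pH 7.4 (final DMSO <0.2%), before substrate was added. A412 was read every 12 s for 5 min at rt to give maximum velocity. IC50 is the geometric mean of 2–3 curves, each 6 concentrations in triplicate. Selectivity is IC50 BuChE/IC50 AChE.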

Acetylcholinesterase [11] = biological target: T1, Acetylcholinesterase; test: Non-competitive inhibition of electric eel AChE using acetylthiocholine iodide as substrate preincubated for 10 mins followed by substrate addition by Ellman's method
Method in brief: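 Substrate-competition kinetics with E. electricus AChE by Ellman's method: 10 min enzyme–DTNB–compound preincubation in 0.1 M phosphate, pH 7.4, then acetylthiocholine; A412 was read every 12 s for 5 min at rt. Three independent data sets, each in triplicate, were averaged and fitted to a simple noncompetitive model. That model was compared with mixed linear inhibition by AICc probability ratio.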

[12] = Cytotoxicity against human HepG2 cells assessed as cell viability at 20 to 40 uM after 6 hrs by trypan blue exclusion assay relative to control; assay type: cell-based; conditions: read-out: Activity
Mus musculus [13] = test: Inhibition of serum COX1 level in Swiss mouse model of carragenan-induced paw edema at 100 mM/kg, po pretreated for 1 hr followed by carrageenan treatment measured after 3 hrs by ELISA; assay type: functional
Method in brief: (§4)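 Swiss mice (n=8) received compound (100 mM/kg) or vehicle orally 1 h before intraplantar carrageenan; indomethacin was the positive control. Three hours later, blood was drawn from the heart under chloral hydrate anaesthesia and serum was collected. COX-1 and COX-2 protein was measured by sandwich ELISA read at 450 nm and expressed as percent COX level.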

Mus musculus [14] = test: Inhibition of serum COX2 level in Swiss mouse model of carragenan-induced paw edema at 100 mM/kg, po pretreated for 1 hr followed by carrageenan treatment measured after 3 hrs by ELISA; assay type: functional; method in brief: as §4
[15] = biological target: T2, Prostaglandin G/H synthase 1 (Ovis aries) (UniProt P05979); test: Inhibition of ovine COX1 at 10 uM using arachidonic acid as substrate preincubated for 120 mins followed by substrate addition measured for 5 secs by chemiluminescence assay relative to control
T2 sequence (whole entry): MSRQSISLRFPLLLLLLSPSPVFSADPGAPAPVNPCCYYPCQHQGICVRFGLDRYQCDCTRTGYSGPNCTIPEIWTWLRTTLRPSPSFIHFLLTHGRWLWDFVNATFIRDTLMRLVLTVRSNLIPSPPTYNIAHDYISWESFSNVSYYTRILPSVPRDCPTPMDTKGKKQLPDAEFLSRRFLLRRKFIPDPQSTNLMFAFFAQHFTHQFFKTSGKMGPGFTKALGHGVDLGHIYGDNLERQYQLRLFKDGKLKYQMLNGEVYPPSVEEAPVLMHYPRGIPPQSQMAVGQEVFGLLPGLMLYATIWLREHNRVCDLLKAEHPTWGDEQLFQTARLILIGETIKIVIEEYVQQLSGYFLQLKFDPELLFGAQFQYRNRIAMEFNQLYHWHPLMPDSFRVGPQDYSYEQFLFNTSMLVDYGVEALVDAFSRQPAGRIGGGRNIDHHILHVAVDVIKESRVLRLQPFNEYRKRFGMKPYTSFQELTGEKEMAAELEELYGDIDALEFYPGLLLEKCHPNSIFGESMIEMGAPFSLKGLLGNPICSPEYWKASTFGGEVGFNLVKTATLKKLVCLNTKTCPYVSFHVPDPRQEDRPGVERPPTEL
Method in brief: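 COX-1 or COX-2 with heme was preincubated 120 min with compound (10 µM) in assay buffer. Arachidonic acid and a chemiluminescent substrate were then added at room temperature and peroxidative activity was read for 5 s; ibuprofen was the reference. Selectivity index was taken as the ratio of maximum COX-2 inhibition to COX-1 inhibition. Two independent experiments.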

Mus musculus [16] = test: Antinociceptive activity in formalin-induced Swiss mouse model of hyperalgesia assessed as time spent licking the injected paw in early phase at 39 mM/kg, po pretreated for 1 hr followed by formalin injection and measured up to 5 mins (reference value: 74 +/- 7.7 secs); assay type: functional
Mus musculus [17] = test: Antinociceptive activity in formalin-induced Swiss mouse model of hyperalgesia assessed as time spent licking the injected paw in last phase at 39 mM/kg, po pretreated for 1 hr followed by formalin injection and measured at 20 to 30 mins (reference value: 135.8 +/- 10.7 secs); assay type: functional

T1 sequence (O42275 whole entry): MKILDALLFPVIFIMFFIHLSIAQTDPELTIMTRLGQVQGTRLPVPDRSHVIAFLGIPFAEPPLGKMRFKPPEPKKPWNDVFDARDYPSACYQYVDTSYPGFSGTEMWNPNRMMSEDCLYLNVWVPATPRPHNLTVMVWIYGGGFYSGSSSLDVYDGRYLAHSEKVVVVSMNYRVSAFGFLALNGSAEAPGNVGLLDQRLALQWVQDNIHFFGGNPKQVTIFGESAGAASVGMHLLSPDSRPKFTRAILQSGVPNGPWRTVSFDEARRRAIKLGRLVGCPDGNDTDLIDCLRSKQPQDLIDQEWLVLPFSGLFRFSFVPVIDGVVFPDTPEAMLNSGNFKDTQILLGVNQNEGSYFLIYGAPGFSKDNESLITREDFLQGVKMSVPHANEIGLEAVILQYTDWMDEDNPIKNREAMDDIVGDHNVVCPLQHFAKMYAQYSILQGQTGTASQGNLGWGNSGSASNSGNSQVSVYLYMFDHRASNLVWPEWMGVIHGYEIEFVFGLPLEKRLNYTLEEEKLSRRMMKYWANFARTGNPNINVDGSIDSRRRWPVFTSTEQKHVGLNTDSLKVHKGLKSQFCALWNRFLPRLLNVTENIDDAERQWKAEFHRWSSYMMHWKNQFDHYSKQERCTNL
Sequence of Acetylcholinesterase (Electrophorus electricus) (O42275 24-633 limits assumed): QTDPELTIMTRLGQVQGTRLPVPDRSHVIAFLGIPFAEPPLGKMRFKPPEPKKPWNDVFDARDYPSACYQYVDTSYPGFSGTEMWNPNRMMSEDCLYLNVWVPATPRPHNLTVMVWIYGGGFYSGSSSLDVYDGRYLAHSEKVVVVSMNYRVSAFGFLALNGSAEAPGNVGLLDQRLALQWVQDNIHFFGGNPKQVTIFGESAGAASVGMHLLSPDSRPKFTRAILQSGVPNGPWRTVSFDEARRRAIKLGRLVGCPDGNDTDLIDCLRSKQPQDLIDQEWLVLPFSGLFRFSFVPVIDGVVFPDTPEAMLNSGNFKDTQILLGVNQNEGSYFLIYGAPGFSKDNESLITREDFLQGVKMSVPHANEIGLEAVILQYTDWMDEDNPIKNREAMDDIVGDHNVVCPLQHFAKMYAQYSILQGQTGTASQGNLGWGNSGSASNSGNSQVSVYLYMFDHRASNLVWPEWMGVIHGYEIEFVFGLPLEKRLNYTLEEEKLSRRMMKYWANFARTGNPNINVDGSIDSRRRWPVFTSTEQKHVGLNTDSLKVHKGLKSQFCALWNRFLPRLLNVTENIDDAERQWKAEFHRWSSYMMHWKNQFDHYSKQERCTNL
Sequence of Cholinesterase (Equus caballus) (P81908 whole entry): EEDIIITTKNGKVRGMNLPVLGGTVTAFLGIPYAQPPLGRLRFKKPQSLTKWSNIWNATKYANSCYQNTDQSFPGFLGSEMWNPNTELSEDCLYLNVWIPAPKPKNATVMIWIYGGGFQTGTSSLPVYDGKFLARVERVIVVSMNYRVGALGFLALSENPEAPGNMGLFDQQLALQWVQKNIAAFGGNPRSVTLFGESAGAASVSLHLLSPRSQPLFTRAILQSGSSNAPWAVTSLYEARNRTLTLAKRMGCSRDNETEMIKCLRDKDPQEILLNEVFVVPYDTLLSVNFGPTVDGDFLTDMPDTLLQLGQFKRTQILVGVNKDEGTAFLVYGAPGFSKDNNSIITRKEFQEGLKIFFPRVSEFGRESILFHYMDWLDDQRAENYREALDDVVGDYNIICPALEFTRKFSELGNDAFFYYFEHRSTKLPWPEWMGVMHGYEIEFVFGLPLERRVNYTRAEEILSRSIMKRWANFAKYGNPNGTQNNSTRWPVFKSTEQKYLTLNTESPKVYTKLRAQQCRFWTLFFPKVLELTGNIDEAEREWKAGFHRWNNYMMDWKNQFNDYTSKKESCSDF
Sequence of Cholinesterase (P81908 whole entry): as above

O=C(N/N=C/c1ccc(N2CCOCC2)cc1)c1ccc(CN2CCCC(O)C2)cc1 (stereo not drawn)
IC50 (Acetylcholinesterase [1]): ≥ 100 µM | Activity_index (Mus musculus [2]): 83.96 | Time (Mus musculus [3]): 62.75 s | Time (Mus musculus [4]): 69.67 s | Activity (Mus musculus [5]): 21.43 µL | ED50 (Mus musculus [6]): 2.67 µmol/kg

O=C(N/N=C/c1ccc(N2CCCC2)cc1)c1ccc(CN2CCCC(O)C2)cc1 (stereo not drawn)
inhibition [7]: > 60% | inhibition [8]: Dose-dependent effect | IC50 (Acetylcholinesterase [1]): 14.7 µM | Activity_index (Mus musculus [2]): 206.4

COc1ccc(/C=N/NC(=O)c2ccc(CN3CCCC(O)C3)cc2)cc1 (stereo not drawn)
inhibition [7]: > 60% | inhibition [8]: Dose-dependent effect | IC50 (Acetylcholinesterase [1]): 13.2 µM | inhibition [9]: Dose-dependent effect | IC50 (Cholinesterase): 91.9 µM | Ratio IC50 [10]: 7 | Ki (Acetylcholinesterase [11]): 11.5 µM | Activity_index (Mus musculus [2]): 161.1 | Time (Mus musculus [3]): 13.29 s | Time (Mus musculus [4]): 15.86 s | Activity (Mus musculus [5]): 25.71 µL | ED50 (Mus musculus [6]): 68.3 µmol/kg

CSc1ccc(/C=N/NC(=O)c2ccc(CN3CCCC(O)C3)cc2)cc1 (stereo not drawn)
inhibition [7]: > 60% | inhibition [8]: Dose-dependent effect | IC50 (Acetylcholinesterase [1]): 10.4 µM | inhibition [9]: Dose-dependent effect | IC50 (Cholinesterase): 59.3 µM | Ratio IC50 [10]: 5.7 | Ki (Acetylcholinesterase [11]): 8.42 µM | Activity_index (Mus musculus [2]): 260.3

O=C(N/N=C/c1ccc(Br)cc1)c1ccc(CN2CCCC(O)C2)cc1 (stereo not drawn)
inhibition [7]: > 60% | inhibition [8]: Dose-dependent effect | IC50 (Acetylcholinesterase [1]): 11.9 µM | Activity_index (Mus musculus [2]): 235.8

O=C(N/N=C/c1ccc([N+](=O)[O-])cc1)c1ccc(CN2CCCC(O)C2)cc1 (stereo not drawn)
inhibition [7]: > 60% | inhibition [8]: Dose-dependent effect | IC50 (Acetylcholinesterase [1]): 2.71 µM | inhibition [9]: Dose-dependent effect | IC50 (Cholinesterase): 33.9 µM | Ratio IC50 [10]: 12.5 | Ki (Acetylcholinesterase [11]): 2.45 µM | Activity_index (Mus musculus [2]): 320.1

O=C(N/N=C/c1ccccc1)c1ccc(CN2CCCC(O)C2)cc1 (stereo not drawn)
inhibition [7]: > 60% | inhibition [8]: Dose-dependent effect | IC50 (Acetylcholinesterase [1]): 30 µM

COc1cccc2c1C(=O)c1c(O)c3c(c(O)c1C2=O)C[C@@](O)(C(=O)CO)C[C@@H]3O[C@H]1C[C@H](N)[C@H](O)[C@H](C)O1 [DOXORUBICIN]
viability at 6 h, 40 µM [12]: > 90%

CC(=O)OC1CCCN(Cc2ccc(C(=O)N/N=C/c3ccc(Br)cc3)cc2)C1 (stereo not drawn)
IC50 (Acetylcholinesterase [1]): ≥ 100 µM | Activity_index (Mus musculus [2]): 206.9

O=C(N/N=C/c1ccc(N2CCCCC2)cc1)c1ccc(CN2CCCC(O)C2)cc1 (stereo not drawn)
inhibition [7]: > 60% | inhibition [8]: Dose-dependent effect | IC50 (Acetylcholinesterase [1]): 10.9 µM | inhibition [9]: Dose-dependent effect | IC50 (Cholinesterase): 58.1 µM | Ratio IC50 [10]: 5.3 | Ki (Acetylcholinesterase [11]): 9.7 µM | Activity_index (Mus musculus [2]): 64.56 | Time (Mus musculus [3]): 19.63 s | Time (Mus musculus [4]): 110 s

CC(=O)OC1CCCN(Cc2ccc(C(=O)N/N=C/c3ccc(N)cc3)cc2)C1 (stereo not drawn)
IC50 (Acetylcholinesterase [1]): ≥ 100 µM | Activity_index (Mus musculus [2]): 146.1 | Time (Mus musculus [3]): 47.75 s | Time (Mus musculus [4]): 69.75 s | Activity (Mus musculus [5]): 11.43 µL | ED50 (Mus musculus [6]): 4.2 µmol/kg

COc1ccc2c(c1)c(CC(=O)O)c(C)n2C(=O)c1ccc(Cl)cc1 [INDOMETHACIN]
Activity_index (Mus musculus [2]): 158.1 | Time (Mus musculus [3]): 65.43 s | Time (Mus musculus [4]): 22.75 s | Activity (Mus musculus [5]): 14.29 µL | ED50 (Mus musculus [6]): 2.12 µmol/kg | inhibition (INH) (Mus musculus [13]): 52% | inhibition (INH) (Mus musculus [14]): 40%

O=C(N/N=C/c1ccc(-n2ccnc2)cc1)c1ccc(CN2CCCC(O)C2)cc1 (stereo not drawn)
inhibition [7]: > 60% | inhibition [8]: Dose-dependent effect | IC50 (Acetylcholinesterase [1]): 21.7 µM | inhibition [9]: Dose-dependent effect | IC50 (Cholinesterase): 39.6 µM | Ratio IC50 [10]: 1.8 | Ki (Acetylcholinesterase [11]): 21.1 µM

CC(=O)Oc1ccc(/C=N/NC(=O)c2ccc(CN3CCCC(OC(C)=O)C3)cc2)cc1 (stereo not drawn)
IC50 (Acetylcholinesterase [1]): ≥ 100 µM | Activity_index (Mus musculus [2]): 353.1

COc1cc2c(cc1OC)C(=O)C(CC1CCN(Cc3ccccc3)CC1)C2 (stereo not drawn) [DONEPEZIL]
viability at 6 h, 40 µM [12]: > 90%

CC(C)Cc1ccc(C(C)C(=O)O)cc1 (stereo not drawn)
inhibition [15]: 88%

CN1CC[C@]23c4c5ccc(O)c4O[C@H]2[C@@H](O)C=C[C@H]3[C@H]1C5 [MORPHINE]
Time (Mus musculus [16]): 7.5 s | Time (Mus musculus [17]): 3.375 s

Nc1ccc(/C=N/NC(=O)c2ccc(CN3CCCC(O)C3)cc2)cc1 (stereo not drawn)
inhibition [7]: > 60% | inhibition [8]: Dose-dependent effect | IC50 (Acetylcholinesterase [1]): 21.5 µM | Activity_index (Mus musculus [2]): 244.4
